The text below walks through data of ChEMBL document CHEMBL1212756, “Klebsiella pneumoniae AcrAB efflux pump contributes to antimicrobial resistance and virulence” (2010).

Converted amounts (≈) assume the structure as drawn. The source made the active and inactive calls. No cut-off for these calls is given here.

The subject of assay [1] is Klebsiella pneumoniae. Description: Antimicrobial activity against rifampin resistant Klebsiella pneumoniae 52deltaacrB containing isogenic acrB knockout assessed as growth inhibition by Etest method. Type of assay: functional. The procedure, abridged: (§1)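 MICs were read from Etest strips following the manufacturer's instructions. The parent strain is a spontaneous rifampin-resistant mutant of clinical isolate 52145 (serotype O1:K2), grown in LB at 37°C. The acrB and acrR knockouts were made from it by insertion-duplication via homologous recombination with plasmid pFS100.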

Assay [2] deals with Klebsiella pneumoniae. Description: Antimicrobial activity against rifampin resistant Klebsiella pneumoniae 52145R assessed as growth inhibition by Etest method. The assay is classed as functional. An outline of the steps:
as §1

Assay [3] relates to Klebsiella pneumoniae. Description: Antimicrobial activity against rifampin resistant Klebsiella pneumoniae 52deltaacrR containing isogenic acrR knockout assessed as growth inhibition by Etest method. Type of assay: functional. An outline of the steps: as §1
For assay [4], the system named is Klebsiella pneumoniae. Description: Antimicrobial activity against rifampin resistant Klebsiella pneumoniae 52145R assessed as growth inhibition at 0.1 ug/ml in presence of 50 uM uncoupler CCCP by Etest method. Type of assay: functional, organism-based. An outline of the steps:
(§2)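 Exponential-phase LB cultures (37°C) were harvested and resuspended at ca. 2.1 x 10^5 CFU/ml in 1% tryptone-PBS, pH 7.4. They were exposed to polymyxin B 0.1 µg/ml for 30 min at 37°C, either alone, after de-energizing with 50 µM CCCP, or with 0.4% glucose. Colony counts are given as % of unexposed cells, in duplicate on at least three occasions.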

The subject of assay [5] is Klebsiella pneumoniae. The assay is described as follows: Antimicrobial activity against rifampin resistant Klebsiella pneumoniae 52deltaacrB containing isogenic acrB knockout assessed as growth inhibition at 0.1 ug/ml by Etest method. Type of assay: functional, organism-based.
For assay [6], the system named is Klebsiella pneumoniae. The assay is described as follows: Antimicrobial activity against rifampin resistant Klebsiella pneumoniae 52145R assessed as growth inhibition at 0.1 ug/ml in presence of 50 uM uncoupler CCCP and glucose by Etest method. Type of assay: functional, organism-based. The procedure, abridged: as §2

As usually defined, the MIC is the least concentration at which growth counts as inhibited. For `CCn1cc(C(=O)O)c(=O)c2ccc(C)nc21` [NALIDIXIC ACID], the values for the MIC with Klebsiella pneumoniae [1], in the assay with Klebsiella pneumoniae [2] and in the assay with Klebsiella pneumoniae [3] were 0.5 µg/mL (≈ 2.15 µM), 4 µg/mL (≈ 17.2 µM) and 8 µg/mL (≈ 34.4 µM), respectively.
For `CO/N=C(\C(=O)N[C@@H]1C(=O)N2C(C(=O)O)=C(COC(C)=O)CS[C@H]12)c1csc(N)n1` [CEFOTAXIME], in that order: 0.06 µg/mL (≈ 0.132 µM), 0.125 µg/mL (≈ 0.274 µM) and 4 µg/mL (≈ 8.78 µM).
Turning to `CO[C@@]1(NC(=O)Cc2cccs2)C(=O)N2C(C(=O)O)=C(COC(N)=O)CS[C@@H]21` [CEFOXITIN], the MIC in the assay with Klebsiella pneumoniae [1] was found to be 4 µg/mL (≈ 9.36 µM); with Klebsiella pneumoniae [2], 8 µg/mL (≈ 18.7 µM); in the assay with Klebsiella pneumoniae [3], 32 µg/mL (≈ 74.9 µM).
Take `NC[C@H]1O[C@H](O[C@H]2[C@H](O)[C@@H](O[C@H]3O[C@H](CO)[C@@H](O)[C@H](N)[C@H]3O)[C@H](N)C[C@@H]2N)[C@H](N)C[C@@H]1O` [TOBRAMYCIN]: the MIC in the assay with Klebsiella pneumoniae [1] is 0.125 µg/mL (≈ 0.267 µM); with Klebsiella pneumoniae [2] it was 0.25 µg/mL (≈ 0.535 µM); in the assay on Klebsiella pneumoniae [3], 0.25 µg/mL (≈ 0.535 µM).
Consider GENTAMICIN, for which the MIC is 0.06 µg/mL in the assay on Klebsiella pneumoniae [1], 0.25 µg/mL in the assay on Klebsiella pneumoniae [2] and 0.25 µg/mL with Klebsiella pneumoniae [3].
With `O=C(O)c1cn(C2CC2)c2cc(N3CCNCC3)c(F)cc2c1=O` [CIPROFLOXACIN], the MIC in the assay on Klebsiella pneumoniae [1] worked out at 0.008 µg/mL (≈ 0.0241 µM).
As for `C[C@H]1COc2c(N3CCN(C)CC3)c(F)cc3c(=O)c(C(=O)O)cn1c23.C[C@H]1COc2c(N3CCN(C)CC3)c(F)cc3c(=O)c(C(=O)O)cn1c23.O` [LEVOFLOXACIN], the MIC with Klebsiella pneumoniae [1] came out at 0.006 µg/mL; with Klebsiella pneumoniae [2], 0.09 µg/mL; in the assay on Klebsiella pneumoniae [3] it was 0.19 µg/mL.
`O=C(N[C@H](CO)[C@H](O)c1ccc([N+](=O)[O-])cc1)C(Cl)Cl` [CHLORAMPHENICOL]: the MIC with Klebsiella pneumoniae [1] was 1 µg/mL (≈ 3.09 µM); with Klebsiella pneumoniae [2] it was 2 µg/mL (≈ 6.19 µM); in the assay with Klebsiella pneumoniae [3], 4 µg/mL (≈ 12.4 µM).
For `C[C@@H](O)[C@H]1C(=O)N2C(C(=O)O)=C(S[C@@H]3CN[C@H](C(=O)N(C)C)C3)[C@H](C)[C@H]12` [MEROPENEM], in that order: 0.03 µg/mL (≈ 0.0782 µM), 0.03 µg/mL (≈ 0.0782 µM) and 0.03 µg/mL (≈ 0.0782 µM).
For the molecule `CC[C@H]1OC(=O)[C@H](C)[C@@H](O[C@H]2C[C@@](C)(OC)[C@@H](O)[C@H](C)O2)[C@H](C)[C@@H](O[C@@H]2O[C@H](C)C[C@H](N(C)C)[C@H]2O)[C@](C)(O)C[C@@H](C)C(=O)[C@H](C)[C@@H](O)[C@]1(C)O` [ERYTHROMYCIN], the values for the MIC with Klebsiella pneumoniae [1], in the assay with Klebsiella pneumoniae [2] and in the assay with Klebsiella pneumoniae [3] were 8 µg/mL (≈ 10.9 µM), 32 µg/mL (≈ 43.6 µM) and 32 µg/mL (≈ 43.6 µM), respectively.
In the case of `C[C@@H](O)[C@H]1C(=O)N2C(C(=O)O)=C(S[C@@H]3CN[C@H](C(=O)Nc4cccc(C(=O)O)c4)C3)[C@H](C)[C@H]12`, the MIC in the assay with Klebsiella pneumoniae [1], in the assay on Klebsiella pneumoniae [2] and in the assay with Klebsiella pneumoniae [3] was 0.012 µg/mL (≈ 0.0252 µM) in each case.
In the case of `C[C@@H](O)[C@H]1C(=O)N2C(C(=O)O)=C(SCCNC=N)C[C@H]12` [IMIPENEM ANHYDROUS], the MIC in the assay with Klebsiella pneumoniae [1], in the assay with Klebsiella pneumoniae [2] and in the assay with Klebsiella pneumoniae [3] was 0.125 µg/mL (≈ 0.418 µM) each time.
In the case of POLYMYXIN B, the “growth inhibition (GI)” value in the assay with Klebsiella pneumoniae [4] and in the assay with Klebsiella pneumoniae [5] was “Active” in each case. The “growth inhibition (GI)” value with Klebsiella pneumoniae [6] was “inactive”.
Regarding `CN(C)[C@@H]1C(O)=C(C(N)=O)C(=O)[C@@]2(O)C(O)=C3C(=O)c4c(O)cccc4[C@@](C)(O)[C@H]3C[C@@H]12` [TETRACYCLINE], the results for the MIC in the assay on Klebsiella pneumoniae [1], in the assay on Klebsiella pneumoniae [2] and in the assay with Klebsiella pneumoniae [3] were 0.25 µg/mL (≈ 0.563 µM), 2 µg/mL (≈ 4.5 µM) and 4 µg/mL (≈ 9 µM), respectively.
